In ChEMBL document CHEMBL1141128, “Structure-activity relationship study on a simple cationic peptide motif for cellular delivery of antisense peptide nucleic acid” (J Med Chem, 2005):
Values belong to the compound of their own block, whether it stands above or below them.

Key:
CD40 mRNA [1] = assay: […] CD40 expression in BCL1 cells treated with 1 uM peptide nucleic acid (PNA)conjugate; n=3; assay type: functional, cell-based; conditions: Mus musculus
How it was run: (§1)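 Mouse BCL1 cells in DMEM with 10% FBS, given conjugate at 1, 3 or 10 μM by free uptake (no transfection agent) for 3 days. Cells trypsinised and stained 1 h with FITC anti-CD40 (HM40-3) or isotype control, then surface CD40 read by flow cytometry. Results are % untreated control, mean ± SD, n = 3.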

CD40 mRNA [2] = assay: […] CD40 expression in BCL1 cells treated with 3 uM peptide nucleic acid (PNA)conjugate; n=3; assay type: functional, cell-based; conditions: Mus musculus; how it was run: as §1
CD40 mRNA [3] = assay: […] CD40 expression in BCL1 cells treated with 10 uM peptide nucleic acid (PNA)conjugate; n=3; assay type: functional, cell-based; conditions: Mus musculus; how it was run: as §1
BCL1 [4] = assay: Inhibitory concentration against BCL1 cell proliferation in WST-1 assay; Range 10-20; assay type: functional, Mus musculus
How it was run: (§2)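 BCL1 cells, 2000 per well, grown in DMEM with 10% FBS at 37 °C and 5% CO2. Exposed to conjugate for 3 days, then viable cells read by WST-1 absorbance at 450 nm. Value is the concentration at which absorbance fell below 50% of untreated control; triplicates.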

[5] = Half-life of the conjugate when treated with 10% foetal bovine serum for enzymatic stability; assay type: ADME, Bos taurus; conditions: cattle
How it was run: (§3)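 Conjugates at 20 μM in 10% FBS RPMI 1640 medium or 25% mouse serum (Hepes-stabilised, diluted in PBS, pH 7.1–7.4), incubated at 37 °C. Sampled to 168 h (FBS) or 48 h (serum); proteins precipitated with 10% DCA, PNA 6mer internal standard added. Analysed by C3 RP-HPLC at 60 °C; t1/2 from normalised full-length peak area versus time.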

[6] = Half-life of the conjugate when treated with 25% murine serum for enzymatic stability; No degradation observed within the period of time indicated; assay type: ADME; conditions: mouse; how it was run: as §3
BCL1 [7] = assay: Inhibitory concentration against BCL1 cell proliferation in WST-1 assay; assay type: functional, Mus musculus; how it was run: as §2
[8] = Average tissue concentration of conjugate at a dose of 3 mg/Kg in BALB/c mice large intestine when given i.v. measured after 24 h; n=3; assay type: ADME, tissue-based; conditions: mouse, in vivo, iv
[9] = Average tissue concentration of conjugate at a dose of 3 mg/Kg in BALB/c mice MLN when given i.v. measured after 24 h; n=3; assay type: ADME; conditions: mouse, in vivo, iv
[10] = Average tissue concentration of conjugate at a dose of 3 mg/Kg in BALB/c mice injection site when given s.c. measured after 24 h; n=3; assay type: ADME; conditions: mouse, in vivo, sc
[11] = Average tissue concentration of conjugate at a dose of 3 mg/Kg in BALB/c mice large intestine when given s.c. measured after 24 h; n=3; assay type: ADME, tissue-based; conditions: mouse, in vivo, sc
[12] = Average tissue concentration of conjugate at a dose of 3 mg/Kg in BALB/c mice skeletal muscle when given i.v. measured after 24 h; n=3; assay type: ADME, tissue-based; conditions: mouse, in vivo, iv
[13] = Average tissue concentration of conjugate at a dose of 3 mg/Kg in BALB/c mice skeletal muscle when given s.c. measured after 24 h; n=3; assay type: ADME, tissue-based; conditions: mouse, in vivo, sc
[14] = Average tissue concentration of conjugate at a dose of 3 mg/Kg in BALB/c mice small intestine when given i.v. measured after 24 h; n=3; assay type: ADME, tissue-based; conditions: mouse, in vivo, iv
[15] = Average tissue concentration of conjugate at a dose of 3 mg/Kg in BALB/c mice small intestine when given s.c. measured after 24 h; n=3; assay type: ADME, tissue-based; conditions: mouse, in vivo, sc
[16] = Average tissue concentration of conjugate at a dose of 3 mg/Kg in BALB/c mice MLN when given s.c. measured after 24 h; n=3; assay type: ADME; conditions: mouse, in vivo, sc
[17] = Average tissue concentration of conjugate at a dose of 3 mg/Kg in BALB/c mice skin when given i.v. measured after 24 h; n=3; assay type: ADME; conditions: mouse, in vivo, iv
[18] = Average tissue concentration of conjugate at a dose of 3 mg/Kg in BALB/c mice skin when given s.c. measured after 24 h; n=3; assay type: ADME; conditions: mouse, in vivo, sc
[19] = Average tissue concentration of conjugate at a dose of 3 mg/Kg in BALB/c mice heart when given i.v. measured after 24 h; n=3; assay type: ADME, tissue-based; conditions: mouse, in vivo, iv
[20] = Average tissue concentration of conjugate at a dose of 3 mg/Kg in BALB/c mice heart when given s.c. measured after 24 h; n=3; assay type: ADME, tissue-based; conditions: mouse, in vivo, sc
[21] = Average tissue concentration of conjugate at a dose of 3 mg/Kg in BALB/c mice liver when given i.v. measured after 24 h; n=3; assay type: ADME, tissue-based; conditions: mouse, in vivo, iv
[22] = Average tissue concentration of conjugate at a dose of 3 mg/Kg in BALB/c mice liver when given s.c. measured after 24 h; n=3; assay type: ADME, tissue-based; conditions: mouse, in vivo, sc
[23] = Average tissue concentration of conjugate at a dose of 3 mg/Kg in BALB/c mice lungs when given i.v. measured after 24 h; n=3; assay type: ADME; conditions: mouse, in vivo, iv
[24] = Average tissue concentration of conjugate at a dose of 3 mg/Kg in BALB/c mice lungs when given s.c. measured after 24 h; n=3; assay type: ADME; conditions: mouse, in vivo, sc
[25] = Average tissue concentration of conjugate at a dose of 3 mg/Kg in BALB/c mice kidney when given i.v. measured after 24 h; n=3; assay type: ADME; conditions: mouse, in vivo, iv
[26] = Average tissue concentration of conjugate at a dose of 3 mg/Kg in BALB/c mice kidney when given s.c. measured after 24 h; n=3; assay type: ADME; conditions: mouse, in vivo, sc
[27] = Average tissue concentration of conjugate at a dose of 3 mg/Kg in BALB/c mice spleen when given i.v. measured after 24 h; n=3; assay type: ADME, tissue-based; conditions: mouse, in vivo, iv
[28] = Average tissue concentration of conjugate at a dose of 3 mg/Kg in BALB/c mice spleen when given s.c. measured after 24 h; n=3; assay type: ADME, tissue-based; conditions: mouse, in vivo, sc
[29] = Average tissue concentration of conjugate at a dose of 3 mg/Kg in BALB/c mice testes when given i.v. measured after 24 h; n=3; assay type: ADME, tissue-based, Testis; conditions: mouse, in vivo, iv
[30] = Average tissue concentration of conjugate at a dose of 3 mg/Kg in BALB/c mice testes when given s.c. measured after 24 h; n=3; assay type: ADME, tissue-based, Testis; conditions: mouse, in vivo, sc
[31] = Average tissue concentration of conjugate at a dose of 3 mg/Kg in BALB/c mice pancreas when given i.v. measured after 24 h; n=3; assay type: ADME; conditions: mouse, in vivo, iv
[32] = Average tissue concentration of conjugate at a dose of 3 mg/Kg in BALB/c mice pancreas when given s.c. measured after 24 h; n=3; assay type: ADME; conditions: mouse, in vivo, sc
[33] = Half-life of the conjugate when treated with 25% murine serum for enzymatic stability; assay type: ADME; conditions: mouse; how it was run: as §3
[34] = Half-life of the conjugate when treated with 10% foetal bovine serum for enzymatic stability; No degradation observed within the period of time indicated; assay type: ADME, Bos taurus; conditions: cattle; how it was run: as §3

half-life [5]: > 168 h | half-life [6]: > 48 h
SMILES: NCCCC[C@@H](C=O)NC(=O)[C@@H](CCCCN)NC(=O)[C@@H](CCCCN)NC(=O)[C@@H](CCCCN)NC(=O)[C@@H](CCCCN)NC(=O)[C@@H](CCCCN)NC(=O)[C@@H](CCCCN)NC(=O)[C@@H](CCCCN)NC(=O)[C@H](N)CCCCN
UTC (CD40 mRNA [1]): 97% | UTC (CD40 mRNA [2]): 81% | UTC (CD40 mRNA [3]): 54% | IC50 (BCL1 [4]): 20 µM

Biodistribution [8]: 2.07 ug equiv/g | Biodistribution [9]: 1.94 ug equiv/g | Biodistribution [10]: 20 ug equiv/g | Biodistribution [11]: 0.31 ug equiv/g | Biodistribution [12]: 0.29 ug equiv/g | Biodistribution [13]: 0.2 ug equiv/g | Biodistribution [14]: 1.31 ug equiv/g | Biodistribution [15]: 0.26 ug equiv/g | Biodistribution [16]: 0.76 ug equiv/g | Biodistribution [17]: 1.25 ug equiv/g | Biodistribution [18]: 0.75 ug equiv/g | Biodistribution [19]: 0.18 ug equiv/g | Biodistribution [20]: 0.07 ug equiv/g | Biodistribution [21]: 11.47 ug equiv/g | Biodistribution [22]: 5.44 ug equiv/g | Biodistribution [23]: 0.22 ug equiv/g | Biodistribution [24]: 0.1 ug equiv/g | Biodistribution [25]: 12.74 ug equiv/g | Biodistribution [26]: 11.55 ug equiv/g | Biodistribution [27]: 3.68 ug equiv/g | Biodistribution [28]: 1.51 ug equiv/g | Biodistribution [29]: 0.38 ug equiv/g | Biodistribution [30]: 0.23 ug equiv/g | Biodistribution [31]: 0.6 ug equiv/g | Biodistribution [32]: 0.2 ug equiv/g | half-life [33]: 6.7 h | half-life [34]: > 168 h
SMILES: NCCCC[C@@H](C=O)NC(=O)[C@H](CCCCN)NC(=O)[C@H](CCCCN)NC(=O)[C@H](CCCCN)NC(=O)[C@H](CCCCN)NC(=O)[C@H](CCCCN)NC(=O)[C@H](CCCCN)NC(=O)[C@H](CCCCN)NC(=O)[C@@H](N)CCCCN
UTC (CD40 mRNA [1]): 88% [middle of 7 runs] | UTC (CD40 mRNA [3]): 39% [middle of 7 runs] | IC50 for cell proliferation (BCL1 [7]): 20 µM
